Cneo AK release – Cryptococcus neoformans lysis via adenylate kinase release; C. neoformans lysis, adenylate kinase release luminescence, 4 h; normalised: neutral wells 0, clomiphene wells 100; lysis activity, % at 15 µM; 360,000 compounds, 0.2% hits; AID 651654;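 active means mean lysis activity across replicates of at least 80%, whatever share of replicates individually reach that level; inactive means mean lysis activity below 80%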
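Material: C. neoformans cells; Schedule: 4 h static compound exposure, 37 °C, read 1 h post-reagent; Measured by: adenylate kinase release luminescence; Read-out: signal increase indicating cell lysis; Controls: Clomiphene as positive lysis control.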
MITF act – increases MITF-driven TRPM1 promoter luciferase signal | SK-MEL-5 TRPM1-promoter luciferase, 24 h; % of positive control, neutral wells = 0 | activation, % at 12.5 µM | 300,000 compounds, 0.75% hits | AID 588334;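 active means mean activation of at least 80% with every replicate also reaching 80%; inconclusive means mean reaches 80% but some replicate falls short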
Wnt bcat act – activates Wnt/beta-catenin signaling in a reporter cell assay; activator, plate reader; activation, % at 9.35 µM; 300,000 compounds, 1.2% hits; AID 743398; in the data active means activation above about 30%, passing the limit was not always enough; inconclusive means no clear call, values can overlap the other calls
PGC1a acetyl inh – modulators of PGC1a acetylation; U2OS PGC1a acetylation, AlphaScreen anti-acetyl-lysine; with virally co-expressed GCN5 acetyltransferase; inhibition, % at 15.6 µM; 350,000 compounds, 0.17% hits; AID 651687;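 active means every replicate shows inhibition of at least 40%; inconclusive means mean inhibition at least 40% but some replicate below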
Hits are given with their value; i = inactive; ? = inconclusive; nt = no result given; ! = repeats disagree. Rows were chosen to be rich in hits. Some 1.5% of all compounds tested hit in one or more screens of this group.

SMILES | Cneo AK release | MITF act | Wnt bcat act | PGC1a acetyl inh
C[C@H](CO)N1C[C@H](C)[C@H](CN(C)C(=O)Nc2ccc3c(c2)OCO3)OCCCC[C@H](C)Oc2ccc(NC(=O)c3ccncc3)cc2C1=O | i | nt | nt | i
CNC(=O)C[C@@H]1CC[C@@H]2[C@H](COc3ccc(NC(=O)c4cc(C)on4)cc3C(=O)N2C)O1 | 95.8 | nt | nt | i
N#C[C@@H]1[C@H](c2ccccc2C2=CCCCC2)[C@H](CO)N1C(=O)Cc1ccncc1 | nt | nt | nt | 45
Cc1cccc(C(=O)Nc2sc(C)c(-c3ccccc3)c2C#N)c1 | i | i | nt | i
CC(=O)Nc1ccc(-c2cc3ccccc3o2)cc1 | i | nt | 56 | i
O=C(O)C[C@@H]1C[C@@H]2c3cc(NS(=O)(=O)c4ccc(F)cc4)ccc3O[C@@H]2[C@H](CO)O1 | nt | nt | nt | i
CN1C(=O)c2cc(NS(C)(=O)=O)ccc2OC[C@@H]2O[C@H](CC(=O)O)CC[C@H]21 | i | nt | nt | i
CCCOc1ccc(C(=O)Nc2ccc(C)cc2[N+](=O)[O-])cc1 | i | i | nt | i
Nc1c(Cl)ncnc1N/N=C/c1ccccn1 | nt | nt | i | nt
COc1cc2c(cc1OC)-c1cc(Nc3ccccc3)nc(=O)n1CC2 | i | nt | 45.4 | i
Cc1ccc(-c2cc3onc(-c4ccccc4)c3c(=O)n2C)cc1 | i | i | i | nt
CC(C)OC(=O)c1c(F)c(F)c(N2CCOCC2)c(F)c1F | i | i | i | 57
CS/C(N)=N/N=C/c1cc(C)ccc1O | nt | ? | 88 | i
COc1ccccc1C1CCN(C(=O)c2cnn(-c3ccccc3)c2C)CC1 | i | i | 41.2 | i
COc1ccc(-c2nc(-c3ccc(Br)o3)no2)cc1OC | i | i | i | i
CCc1nc(N2CCCCC2C)c2oc3ccccc3c2n1 (configuration not stated) | 86 | i | i | i
O=C(/C=C1\OCc2ccccc21)OCc1ccccc1 | nt | nt | i | nt
CCOc1ccc(C(=O)/C=C/c2cn(CN3CCN(C)CC3)c3ccccc23)cc1 | i | i | i | i
COc1ccc(-c2cc(C(=O)N/N=C/c3cccnc3)c3ccccc3n2)cc1 | i | i | i | nt
Cc1ccc(S(=O)(=O)Nc2cccc3c2O[C@H](CN(C)Cc2ccc(C(=O)O)cc2)[C@@H](C)CN([C@@H](C)CO)C3=O)cc1 | i | nt | nt | i
Cc1ccc(N=Nc2c(N)nn(-c3ccccc3)c2N)cc1 | nt | i | 33.0 | nt
O=[N+]([O-])c1ccc(/C=N\N2CCN(c3ccc(Cl)cc3)CC2)cc1 | i | i | nt | i
CNC(=O)C[C@H]1CC[C@@H]2[C@@H](COc3ccc(NC(=O)c4cc(C)on4)cc3C(=O)N2C)O1 | i | nt | nt | i
Cc1ccc2cc3cc(C(=O)N4CC(C)CC(C)C4)oc3nc2c1 (configuration not stated) | i | i | i | i
COc1cccc(NC(=O)c2cccc(C)c2[N+](=O)[O-])c1 | nt | i | 33 | nt
SMILES | Cneo AK release | MITF act | Wnt bcat act | PGC1a acetyl inh
Cc1cc2nc(N3CCN(C(=O)c4ccco4)CC3)sc2cc1C | i | 116 | ? | nt
N/C(=N\OC(=O)c1ccccc1Cl)c1ccncc1 | nt | i | i | nt
Cc1ccsc1/C=N/NC(=O)Nc1ccccc1 | nt | 107 | i | nt
CNC[C@@H]1OCCCC[C@H](C)Oc2ccc(NC(=O)Nc3cccc4ccccc34)cc2C(=O)N([C@@H](C)CO)C[C@H]1C | nt | nt | nt | i
COc1ccc(N/C=C2/Sc3ccccc3NC2=O)cc1 | i | i | i | i
Cc1noc(C)c1S(=O)(=O)N(C)C[C@H]1OCCCC[C@H](C)Oc2ccc(NC(=O)NC3CCCCC3)cc2C(=O)N([C@@H](C)CO)C[C@@H]1C | i | nt | nt | i
Cc1sc(NC(=O)C2CCCCC2)c(C#N)c1-c1ccccc1 | i | i | 42 | i
O=C(COc1ccccc1[N+](=O)[O-])Nc1ccc2c(c1)CCC2 | i | 111 | i | i
CCC(=O)Nc1c(C(=O)Nc2ccc3c(c2)OCCO3)oc2ccccc12 | nt | 98 | 36 | i
CC(C)=CC(=O)OCc1cc([N+](=O)[O-])cc2c1OCOC2 | nt | i | 41 | i
Cc1cc(C(=O)Nc2ccc3c(c2)CCC3)ccc1[N+](=O)[O-] | i | nt | 51 | i
COc1ccc(/C=C/C2=CC(C)(C)NC(=S)N2)cc1OC | nt | i | i | nt
CCOc1ccccc1NC(=O)CN1C(=O)CSC(C)C1=O (configuration not stated) | nt | i | i | i
CCOC(=O)c1sc(=NC(=O)c2ccccc2Br)n(C)c1C | i | ? | 32.0 | i
O=C(Nc1ccc2c(c1)Cc1ccccc1-2)c1ccco1 | i | 151.2 | 48.2 | nt
Cc1cc2nn(-c3ccccc3)nc2cc1NC(=O)c1cccs1 | nt | i | 31 | nt
O=C(Nc1ccccc1)c1cc2ccccc2o1 | i | i | 35 | i
N#Cc1ccc(-c2ccc3c(c2)[C@@H]2[C@@H](CCN2C(=O)Cc2ccccc2)[C@@H](CO)N3)cc1 | 89 | nt | nt | i
O=C(c1cc2cc(Cl)ccc2oc1=O)N1CCOCC1 | i | i | nt | i
Cc1cccnc1NC(=S)Nc1ncccc1C | i | 101 | i | nt
CCCNC(=O)N[C@H]1CC[C@H](CC(=O)NC2CCC2)O[C@@H]1CO | nt | nt | nt | i
OC[C@@H]1[C@H](c2ccc(-c3ccncc3)cc2)[C@@H]2CN(Cc3ccccn3)CCCCN12 | i | nt | nt | i
O=C(Nc1cc(F)c(Br)cc1F)c1ccc(Cl)cc1 | nt | i | 49.0 | nt
Cc1ccccc1S(=O)(=O)N[C@H]1CC[C@H](CCNS(=O)(=O)c2cccc(F)c2)O[C@H]1CO | 93 | nt | nt | i
Cc1cccc(-c2ccc([C@H]3[C@H]4CN(C(=O)NC5CCCCC5)CC(=O)N4[C@H]3CO)cc2)c1 | nt | nt | nt | i
SMILES | Cneo AK release | MITF act | Wnt bcat act | PGC1a acetyl inh
O=C(C[C@H]1CC[C@@H]2[C@H](COC[C@H](O)CN2CC2CCOCC2)O1)NCc1ccc(Cl)cc1 | 86 | nt | nt | i
COc1ccc(S(=O)(=O)N(C)C[C@@H]2OCCCC[C@H](C)Oc3ccc(NC(=O)C4CCCCC4)cc3C(=O)N([C@@H](C)CO)C[C@@H]2C)cc1 | i | nt | nt | i
O=C(O)c1ccc(-c2nc3ccccc3[nH]2)cc1 | nt | i | i | nt
C/C=C/c1ccc([C@H]2[C@H](CO)N3C(=O)CN(C(=O)c4cccc(F)c4)C[C@@H]23)cc1 | nt | nt | nt | i
N#CCSc1ccc(-c2nc3ccccc3[nH]2)cn1 | nt | i | 34 | i
COc1cccc(NC(=O)c2ccc(OC(F)(F)F)cc2)c1 | i | 107 | 37 | i
CC(C)(C)c1ccc(OCc2nc(-c3ccccn3)no2)c(Br)c1 | i | i | 51 | i
Cc1ccccc1S(=O)(=O)N[C@@H]1CC[C@H](CCNS(=O)(=O)c2cccc(F)c2)O[C@H]1CO | 90 | nt | nt | i
CCC(=O)N[C@H]1CC[C@H](CCn2cc(CN(C)C)nn2)O[C@@H]1CO | i | nt | nt | i
C[C@@H]1CN([C@@H](C)CO)C(=O)Cc2cc(NC(=O)c3ccncc3)ccc2O[C@H]1CN(C)Cc1ccncc1 | 100.0 | nt | nt | i
CN1C(=O)C2C=CC1C1C(=O)N(c3ccccc3)C(=O)C21 (configuration not stated) | i | 88.7 | nt | i
O=C(C[C@H]1CC[C@@H]2[C@H](COC[C@@H](O)CN2Cc2cccc(C(F)(F)F)c2)O1)NCc1ccc(Cl)cc1 | 110 | nt | nt | i

Screening data: PubChem, Broad Institute
